# Data from PMC9206500 (Journal of medicinal chemistry, 2021).
# Read-outs that look alike come from different tables or passages of the source.
# Tests used:
# [1] = system: three human malignant melanoma cell lines and three breast cancer cell lines; assay: MTS cell proliferation assay, average over the panel; assay type: cell-based; settings: for IC50: read-out: average IC50
# [2] = target: purified porcine brain tubulin (Sus scrofa, UniProt P02554+Q2XVP4); assay: Cell-free tubulin polymerization assay; assay type: biochemical; settings: 10 μM, tubulin 3 mg/mL, GTP 1 mM, 1 h
# Chain of purified porcine brain tubulin (Q2XVP4 whole entry): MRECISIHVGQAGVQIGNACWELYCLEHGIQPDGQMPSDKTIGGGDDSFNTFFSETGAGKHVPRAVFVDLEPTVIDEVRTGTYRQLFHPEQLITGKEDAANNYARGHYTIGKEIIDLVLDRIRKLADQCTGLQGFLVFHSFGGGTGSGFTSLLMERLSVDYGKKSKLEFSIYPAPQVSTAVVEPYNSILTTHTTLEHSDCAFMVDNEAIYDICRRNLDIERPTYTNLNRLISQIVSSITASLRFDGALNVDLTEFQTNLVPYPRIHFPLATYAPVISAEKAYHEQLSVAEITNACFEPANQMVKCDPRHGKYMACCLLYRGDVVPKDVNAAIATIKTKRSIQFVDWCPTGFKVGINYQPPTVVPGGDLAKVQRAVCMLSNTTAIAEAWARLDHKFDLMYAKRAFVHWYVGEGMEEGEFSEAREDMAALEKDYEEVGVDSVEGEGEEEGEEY
# Chain of purified porcine brain tubulin (P02554 whole entry): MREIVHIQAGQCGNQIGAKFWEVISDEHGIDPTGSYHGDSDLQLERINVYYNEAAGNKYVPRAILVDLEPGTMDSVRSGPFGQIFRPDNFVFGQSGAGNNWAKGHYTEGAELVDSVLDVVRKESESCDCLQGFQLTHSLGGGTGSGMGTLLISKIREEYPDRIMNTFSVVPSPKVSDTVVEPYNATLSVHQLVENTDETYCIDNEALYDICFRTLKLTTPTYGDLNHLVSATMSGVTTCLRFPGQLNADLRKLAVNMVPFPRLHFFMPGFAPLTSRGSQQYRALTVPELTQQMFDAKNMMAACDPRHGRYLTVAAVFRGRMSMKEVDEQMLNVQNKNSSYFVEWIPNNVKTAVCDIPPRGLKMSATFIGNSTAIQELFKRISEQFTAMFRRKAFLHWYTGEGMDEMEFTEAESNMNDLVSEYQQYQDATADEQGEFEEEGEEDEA
# A375/TxR cells [3] = assay: Annexin V-FITC/PI apoptosis detection; assay type: cell-based, human; settings: 10 nM, 24 h; untreated […]
# [4] = Liver microsome stability assay, human; settings: for fold improvement of half-life in human liver microsomes: compared to parent compound CH-2-77
# CYP1A = CYP1A (Homo sapiens, UniProt P05177); assay: CYP inhibition, CYP1A; assay type: in vitro ADME; settings: at 10 μM, HLM, phenacetin substrate
# Chain of CYP1A (P05177 whole entry): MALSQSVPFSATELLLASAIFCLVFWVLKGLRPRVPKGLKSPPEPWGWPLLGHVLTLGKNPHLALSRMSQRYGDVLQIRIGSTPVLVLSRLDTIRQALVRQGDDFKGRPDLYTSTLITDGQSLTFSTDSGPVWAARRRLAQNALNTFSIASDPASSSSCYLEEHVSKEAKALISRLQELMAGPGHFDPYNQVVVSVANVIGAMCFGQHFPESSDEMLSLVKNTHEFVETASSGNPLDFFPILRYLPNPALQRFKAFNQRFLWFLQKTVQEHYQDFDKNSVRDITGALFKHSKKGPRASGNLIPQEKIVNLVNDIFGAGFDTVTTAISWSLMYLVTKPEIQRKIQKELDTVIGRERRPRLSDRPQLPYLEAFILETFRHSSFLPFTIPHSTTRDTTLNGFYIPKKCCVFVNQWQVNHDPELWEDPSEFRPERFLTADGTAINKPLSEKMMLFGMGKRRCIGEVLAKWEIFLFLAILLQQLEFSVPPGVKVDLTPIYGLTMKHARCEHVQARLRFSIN
# CYP2B6 = CYP2B6 (Homo sapiens, UniProt P20813); assay: CYP inhibition, CYP2B6; assay type: in vitro ADME; settings: at 10 μM, HLM, bupropion substrate
# Chain of CYP2B6 (P20813 whole entry): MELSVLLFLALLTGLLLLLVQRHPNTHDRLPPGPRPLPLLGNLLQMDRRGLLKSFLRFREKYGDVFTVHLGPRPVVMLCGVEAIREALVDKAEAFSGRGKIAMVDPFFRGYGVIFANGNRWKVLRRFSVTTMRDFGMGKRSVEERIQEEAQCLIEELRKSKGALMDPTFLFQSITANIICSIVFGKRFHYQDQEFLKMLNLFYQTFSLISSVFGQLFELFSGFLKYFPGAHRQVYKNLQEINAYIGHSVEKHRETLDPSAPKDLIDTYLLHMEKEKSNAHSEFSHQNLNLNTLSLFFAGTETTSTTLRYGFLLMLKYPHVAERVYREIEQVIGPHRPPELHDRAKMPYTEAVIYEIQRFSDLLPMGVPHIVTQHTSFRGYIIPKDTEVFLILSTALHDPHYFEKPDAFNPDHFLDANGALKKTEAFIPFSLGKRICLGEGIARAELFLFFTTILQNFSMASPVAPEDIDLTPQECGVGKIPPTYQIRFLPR
# CYP2C9 = CYP2C9 (Homo sapiens, UniProt P11712); assay: CYP inhibition, CYP2C9; assay type: in vitro ADME; settings: at 10 μM, HLM, diclofenac substrate
# Chain of CYP2C9 (P11712 whole entry): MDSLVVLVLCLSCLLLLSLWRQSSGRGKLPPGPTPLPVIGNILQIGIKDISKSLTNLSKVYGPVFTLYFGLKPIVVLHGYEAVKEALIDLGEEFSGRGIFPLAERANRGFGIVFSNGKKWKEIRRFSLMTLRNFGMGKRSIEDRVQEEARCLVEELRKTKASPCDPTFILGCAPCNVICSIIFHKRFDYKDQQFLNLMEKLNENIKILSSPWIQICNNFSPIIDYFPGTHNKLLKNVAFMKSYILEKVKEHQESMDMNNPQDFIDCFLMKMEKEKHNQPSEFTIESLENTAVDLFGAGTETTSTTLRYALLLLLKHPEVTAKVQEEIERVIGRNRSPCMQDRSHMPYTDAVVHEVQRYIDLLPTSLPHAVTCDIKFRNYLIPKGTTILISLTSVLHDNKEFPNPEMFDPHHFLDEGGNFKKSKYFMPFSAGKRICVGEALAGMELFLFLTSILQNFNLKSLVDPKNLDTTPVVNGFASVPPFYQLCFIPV
# CYP2C19 = CYP2C19 (Homo sapiens, UniProt P33261); assay: CYP inhibition, CYP2C19; assay type: in vitro ADME; settings: at 10 μM, HLM, omeprazole substrate
# Chain of CYP2C19 (P33261 whole entry): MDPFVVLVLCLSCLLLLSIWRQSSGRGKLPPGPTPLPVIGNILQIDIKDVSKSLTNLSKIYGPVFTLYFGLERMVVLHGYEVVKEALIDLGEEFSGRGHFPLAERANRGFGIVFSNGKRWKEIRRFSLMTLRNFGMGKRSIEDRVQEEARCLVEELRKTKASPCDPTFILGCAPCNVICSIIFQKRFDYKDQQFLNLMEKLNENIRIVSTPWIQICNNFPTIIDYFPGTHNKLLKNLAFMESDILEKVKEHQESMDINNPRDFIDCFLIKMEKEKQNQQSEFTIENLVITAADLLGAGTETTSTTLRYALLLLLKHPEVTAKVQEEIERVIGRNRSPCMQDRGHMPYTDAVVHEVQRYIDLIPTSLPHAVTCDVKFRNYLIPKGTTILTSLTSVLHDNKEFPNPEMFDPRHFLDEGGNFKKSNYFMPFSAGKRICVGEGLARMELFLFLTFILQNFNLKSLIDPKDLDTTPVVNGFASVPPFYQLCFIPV
# CYP2D6 = CYP2D6 (Homo sapiens, UniProt P10635); assay: CYP inhibition, CYP2D6; assay type: in vitro ADME; settings: at 10 μM, HLM, dextromethorphan substrate
# Chain of CYP2D6 (P10635 whole entry): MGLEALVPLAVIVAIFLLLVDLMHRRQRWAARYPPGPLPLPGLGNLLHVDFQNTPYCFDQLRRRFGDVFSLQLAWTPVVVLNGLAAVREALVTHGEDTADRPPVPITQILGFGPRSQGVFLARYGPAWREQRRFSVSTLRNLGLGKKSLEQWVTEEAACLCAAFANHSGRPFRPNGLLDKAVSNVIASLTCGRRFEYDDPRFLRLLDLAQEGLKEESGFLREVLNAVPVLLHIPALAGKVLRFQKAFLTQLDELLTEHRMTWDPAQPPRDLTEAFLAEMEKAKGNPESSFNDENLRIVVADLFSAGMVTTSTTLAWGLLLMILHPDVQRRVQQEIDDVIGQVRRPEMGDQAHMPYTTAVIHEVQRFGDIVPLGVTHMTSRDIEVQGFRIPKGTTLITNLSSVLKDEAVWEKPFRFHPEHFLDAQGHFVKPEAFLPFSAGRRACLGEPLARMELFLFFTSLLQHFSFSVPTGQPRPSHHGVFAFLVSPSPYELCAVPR
# CYP3A = assay: CYP inhibition, CYP3A; assay type: in vitro ADME, human; settings: at 10 μM, HLM
# TA98 = assay: AMES fluctuation test, TA98; set-up: species or system bacteria; settings: strain TA98
# A100 = assay: AMES fluctuation test, A100; set-up: species or system bacteria; settings: strain A100
# TA1535 = assay: AMES fluctuation test, TA1535; set-up: species or system bacteria; settings: strain TA1535
# TA1537 = assay: AMES fluctuation test, TA1537; set-up: species or system bacteria; settings: strain TA1537
# A375/TxR cells [5] = assay: Cell cycle analysis by flow cytometry; assay type: cell-based, human; settings: 24 h; controls 10 nM, 60c 2.5, 5, 10 nM
# A375/TxR xenograft [6] = assay: A375/TxR xenograft antitumor efficacy; assay type: in vivo, NSG mice; settings: for average tumor weight: vehicle 2.0 g; for tumor necrosis (H&E of excised tumors): 60c 10 and 20 mg/kg, paclitaxel 10 mg/kg
# Outline: (§1)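 Hosts were NSG mice aged 5–6 weeks. At ~100 mm3 mice were randomized by weight and volume into four groups (3 male + 3 female each). Test compound vehicle was PEG300:Tween 80:saline 3:1:6. Dosing was IP three times weekly. The study ended when vehicle tumors neared ~1000 mm3.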
# A375/TxR xenograft [7] = assay: Spontaneous metastasis in A375/TxR xenograft model; assay type: in vivo, NSG mice; settings: for mice that developed liver metastases: n = 6
# Outline: as §1
# [8] = Systemic toxicity in A375/TxR tumor-bearing mice; assay type: in vivo, NSG mice; settings: for histology of major organs (lung, liver, kidney, heart, spleen), H&E: paclitaxel 10 mg/kg, 60c 10 or 20 mg/kg IP
# Outline: as §1
# MDA-MB-231 = assay: MTS cell proliferation assay, MDA-MB-231; assay type: cell-based, human; settings: read-out: IC50 ± SEM, MDA-MB-231, breast cancer cell line, 72 h, n = 4
# MDA-MB-453 = assay: MTS cell proliferation assay, MDA-MB-453; assay type: cell-based, human; settings: read-out: IC50 ± SEM, MDA-MB-453, breast cancer cell line, 72 h, n = 4
# SKBR3 = assay: MTS cell proliferation assay, SKBR3; assay type: cell-based, human; settings: read-out: IC50 ± SEM, SKBR3, breast cancer cell line, 72 h, n = 4
# A375 = assay: MTS cell proliferation assay, A375; assay type: cell-based, human; settings: read-out: IC50 ± SEM, A375, melanoma cell line, 72 h, n = 4
# M14 = assay: MTS cell proliferation assay, M14; assay type: cell-based, human; settings: read-out: IC50 ± SEM, M14, melanoma cell line, 72 h, n = 4
# RPMI7951 = assay: MTS cell proliferation assay, RPMI7951; assay type: cell-based, human; settings: read-out: IC50 ± SEM, RPMI7951, melanoma cell line, 72 h, n = 4
# [9] = Liver microsome stability assay, mouse; settings: 0.5 mg/mL protein, 10 μM compound, NADPH
compound,measurement,setting,value
"COc1cc(C(=O)c2cccc(-c3ccc(C)cc3)n2)cc(OC)c1OC [CH-2–1, (6-(p-Tolyl)pyridin-2-yl)(3,4,5-trimethoxyphenyl)methanone, reference compound]",IC50,[1]; Homo sapiens,3.7 nM
COc1cc(C(=O)c2cccc(-c3ccc(C)c(O)c3)n2)cc(OC)c1OC [CH-2–77],IC50,[1]; Homo sapiens,2.5 nM
same,effect on tubulin polymerization,[2],interfered with tubulin polymerization
same,apoptotic cells,A375/TxR cells [3],51.1%
"COc1cc(C(=O)c2cccc(-c3ccc(N(C)C)cc3)n2)cc(OC)c1OC [Compound 4c, (6-(4-(Dimethylamino)phenyl)pyridin-2-yl) (3,4,5-trimethoxyphenyl)methanone]",IC50,[1]; Homo sapiens,48.7 nM
same,fold reduction in antiproliferative activity,"[1]; compared to CH-2–1, average IC50",13 fold
"COc1cc(C(=O)c2cccc(-c3ccc(C)cc3)n2)cc2c1OCCO2 [Compound 10, (8-Methoxy-2,3-dihydrobenzo[b][1,4]dioxin-6-yl)(6-(p-tolyl)-pyridin-2-yl)methanone]",IC50,[1]; Homo sapiens,3.8 nM
"CCc1c(OC)cc(C(=O)c2cccc(-c3ccc(C)c(O)c3)n2)cc1OC [Compound 13, (4-Ethyl-3,5-dimethoxyphenyl)(6-(3-hydroxy-4-methylphenyl)-pyridin-2-yl)methanone]",IC50,[1]; Homo sapiens,18.3 nM
"COc1cc(-c2n[nH]c3ccc(-c4ccc(C)c(O)c4)nc23)cc(OC)c1OC [Compound 22, 2-Methyl-5-(3-(3,4,5-trimethoxyphenyl)-1H-pyrazolo[4,3-b]-pyridin-5-yl)phenol]",IC50,[1]; Homo sapiens,34.1 nM
same,fold improvement of half-life in human liver microsomes,[4],19 fold
"COc1cc(C(=O)c2nc(-c3ccc(C)c(O)c3)[nH]c2Br)cc(OC)c1OC [Compound 29, (5-Bromo-2-(3-hydroxy-4-methylphenyl)-1H-imidazol-4-yl)-(3,4,5-trimethoxyphenyl)methanone]",IC50,[1]; Homo sapiens,80.5 nM
"COc1cc(C(=O)c2cncc(-c3ccc(C)cc3)n2)cc(OC)c1OC [Compound 35, (6-(p-Tolyl)pyrazin-2-yl)(3,4,5-trimethoxyphenyl)methanone]",IC50,[1]; Homo sapiens,4.2 nM
"COc1cc(C(=O)c2cncc(-c3ccc(C)c(O)c3)n2)cc(OC)c1OC [Compound 40a, (6-(3-Hydroxy-4-methylphenyl)pyrazin-2-yl)(3,4,5-trimethoxyphenyl)methanone]",IC50,[1]; Homo sapiens,9.2 nM
"COc1cc(C(=O)c2cncc(-c3cccc4[nH]ncc34)n2)cc(OC)c1OC [Compound 40c, (6-(1H-Indazol-4-yl)pyrazin-2-yl)(3,4,5-trimethoxyphenyl)-methanone]",IC50,[1]; Homo sapiens,33.7 nM
"COc1cc(C(=O)c2ccnc(-c3ccc(C)c(O)c3)n2)cc(OC)c1OC [Compound 46a, (2-(3-Hydroxy-4-methylphenyl)pyrimidin-4-yl)(3,4,5-trimethoxyphenyl)methanone]",IC50,[1]; Homo sapiens,8.2 nM
"COc1cc(C(=O)c2ccnc(-c3c[nH]c4ccccc34)n2)cc(OC)c1OC [Compound 46b, (2-(1H-Indol-3-yl)pyrimidin-4-yl)(3,4,5-trimethoxyphenyl)-methanone]",IC50,[1]; Homo sapiens,26.3 nM
"COc1cc(C(=O)c2cc(C)cc(-c3ccc(C)cc3)n2)cc(OC)c1OC [Compound 50a, (4-Methyl-6-(p-tolyl)pyridin-2-yl)(3,4,5-trimethoxyphenyl)-methanone]",IC50,[1]; Homo sapiens,7.7 nM
same,fold improvement of half-life in human liver microsomes,[4],3 fold
"COc1cc(C(=O)c2cc(OC)c(OC)c(OC)c2)nc(-c2ccc(C)cc2)c1 [Compound 54a, (4-Methoxy-6-(p-tolyl)pyridin-2-yl)(3,4,5-trimethoxyphenyl)-methanone]",fold improvement of half-life in human liver microsomes,[4],3 fold
"COc1cc(C(=O)c2cc(OC)c(OC)c(OC)c2)nc(-c2ccc(C)c(O)c2)c1 [Compound 55b, (6-(3-Hydroxy-4-methylphenyl)-4-methoxypyridin-2-yl)(3,4,5-trimethoxyphenyl)methanone]",fold improvement of half-life in human liver microsomes,[4],3 fold
"COc1cc(C(=O)c2nc(-c3ccc(C)c(O)c3)ccc2F)cc(OC)c1OC [Compound 60c, (3-Fluoro-6-(3-hydroxy-4-methylphenyl)pyridin-2-yl)(3,4,5-trimethoxyphenyl)methanone]",CYP1A inhibition,CYP1A,"CYP1A (HLM, phenacetin substrate): 50.9%"
same,CYP2B6 inhibition,CYP2B6,"CYP2B6 (HLM, bupropion substrate): 12%"
same,CYP2C9 inhibition,CYP2C9,"CYP2C9 (HLM, diclofenac substrate): 54.7%"
same,CYP2C19 inhibition,CYP2C19,"CYP2C19 (HLM, omeprazole substrate): 49%"
same,CYP2D6 inhibition,CYP2D6,"CYP2D6 (HLM, dextromethorphan substrate): 11.9%"
same,CYP3A inhibition,CYP3A; midazolam substrate,"CYP3A (HLM, midazolam substrate): 34.7%"
same,CYP3A inhibition,CYP3A; testosterone substrate,"CYP3A (HLM, testosterone substrate): 51.8%"
same,AMES fluctuation test,TA98,TA98: no mutation
same,AMES fluctuation test,A100,A100: no mutation
same,AMES fluctuation test,TA1535,TA1535: no mutation
same,AMES fluctuation test,TA1537,TA1537: no mutation
same,effect on tubulin polymerization,[2],strongly inhibited microtubule polymerization
same,effect on cell cycle distribution,A375/TxR cells [5],dose-dependent accumulation of cells in the G2/M phase
same,average tumor weight,A375/TxR xenograft [6]; 10 mg/kg IP,1.13 g
same,average tumor weight,A375/TxR xenograft [6]; 20 mg/kg IP,0.76 g
same,tumor necrosis (H&E of excised tumors),A375/TxR xenograft [6],highly necrotic
same,mice that developed liver metastases,A375/TxR xenograft [7]; 20 mg/kg IP,none
same,lung metastasis (H&E),A375/TxR xenograft [7]; 10 and 20 mg/kg IP,lung nodules were markedly sparse and of reduced size
same,body weight during therapy,"[8]; 10 or 20 mg/kg IP, 3 times/week, 18 days",without weight loss
same,"histology of major organs (lung, liver, kidney, heart, spleen), H&E",[8],no apparent pathological changes in the major organs
"COc1cc(C(=O)c2cc(F)cc(-c3ccc(C(F)F)cc3)c2)cc(OC)c1OC [Compound 64, (4′-(Difluoromethyl)-5-fluoro-[1,1′-biphenyl]-3-yl)(3,4,5-trimethoxyphenyl)methanone]",IC50,[1]; Homo sapiens,60.8 nM
"CC(=O)O[C@H]1C(=O)[C@@]2(C)[C@H]([C@H](OC(=O)c3ccccc3)[C@]3(O)C[C@H](OC(=O)[C@H](O)[C@@H](NC(=O)c4ccccc4)c4ccccc4)C(C)=C1C3(C)C)[C@]1(OC(C)=O)CO[C@@H]1C[C@@H]2O [paclitaxel, reference compound]",effect on tubulin polymerization,[2],increased rate of tubulin polymerization
same,effect on cell cycle distribution,A375/TxR cells [5],normal cell cycle progression
same,increase of tumor volume vs vehicle,"A375/TxR xenograft [6]; 10 mg/kg IP, 3 times/week, 18 days",approximately 5.3%
same,average tumor weight,A375/TxR xenograft [6]; 10 mg/kg IP,2.1 g
same,tumor necrosis (H&E of excised tumors),A375/TxR xenograft [6],all viable
same,mice that developed liver metastases,"A375/TxR xenograft [7]; 10 mg/kg IP, vehicle 83%",83%
same,"histology of major organs (lung, liver, kidney, heart, spleen), H&E",[8],no apparent pathological changes in the major organs
"(6-(Indolin-6-yl)pyridin-2-yl)(3,4,5-trimethoxyphenyl)methanone [Compound 4b]",IC50,MDA-MB-231,5.3 ± 1 nM
same,IC50,MDA-MB-453,5.9 ± 1.4 nM
same,IC50,SKBR3,5.5 ± 1.2 nM
same,IC50,A375,5 ± 1 nM
same,IC50,M14,5.6 ± 1.4 nM
same,IC50,RPMI7951,5.9 ± 1.5 nM
same,IC50,[1]; average over six cancer cell lines,5.5 nM
same,metabolic stability in human liver microsome t1/2,"[4]; 0.5 mg/mL protein, 10 μM compound, NADPH",15 ± 1.2 min
same,metabolic stability in mouse liver microsome t1/2,[9],4.2 ± 0.00 min
